Source: ChEMBL document CHEMBL2010648, “Discovery of novel anti-inflammatory drug-like compounds by aligning in silico and in vivo screening: the nitroindazolinone chemotype” (Eur J Med Chem, 2011)

Experiments:
Danio rerio [1] = organism: Danio rerio; experiment: Toxicity in transgenic zebrafish larvae harboring Fli-1 gene assessed as maximum tolerated dosage after 24 hrs; type: organism-based; conditions: in vivo
How it was run: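 Fertilized eggs of the fli-1:EGFP line reared in E3 embryo medium at 28 °C, with PTU added at 20 hpf to block pigmentation. Compounds were dissolved in DMSO and diluted in Danieau's 0.3X, final DMSO ≤1%. Larvae at 4 dpf, 5 per well, were exposed for 24 h to 10, 30 and 100 (highest) concentrations and checked by light microscopy at 5 dpf. MTC is the highest concentration giving no death or toxicity signs.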

Mus musculus [2] = experiment: Antiinflammatory activity against TPA-induced ear edema in Swiss mouse assessed as inhibition of increase in ear weight at 0.5 mg/ear administered topically measured after 4 hrs relative to control; type: functional
How it was run: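 Female Swiss mice (25–30 g, groups of six) received TPA in acetone topically on the right ear, with the left ear as control. Compound in acetone was applied at the same time. After 4 h, 6 mm punches from both ears were weighed. Oedema was taken as the weight difference between ears, and inhibition % was calculated versus the vehicle group. Mean ± SEM, Dunnett's test.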

Danio rerio [3] = organism: Danio rerio; experiment: Antiinflammatory activity in transgenic zebrafish larvae harboring Fli-1 gene assessed as LPS-stimulated leukocyte migration to injury zone of tail transected larvae at 1 uM after 20 to 22 hrs by microscopy; type: functional
How it was run: (§1)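 Transgenic fli-1:EGFP zebrafish were reared in E3 at 28 °C, with PTU added at 20 hpf. Compounds were dissolved in DMSO and diluted in Danieau's, with final DMSO ≤1%. Ten 4-dpf larvae per group were pretreated for 1 h, anaesthetised with tricaine and tail-transected. They were then incubated with compound plus LPS for 20–22 h, fixed in 4% PFA and stained with Leucognost. Leukocyte migration to the tail tip was scored microscopically as relative leukocyte migration. Run in triplicate.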

J774 [4] = experiment: Cytotoxicity against mouse J774 cells at 100 ug/mL after 24 hrs by MTT assay; type: functional
How it was run: (§2)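 J774 macrophages in RPMI-1640 with 20% heat-inactivated FCS were seeded at 70,000 cells/well and allowed to attach for 24 h at 37 °C. They were exposed to compounds for 24 h (final DMSO ≤0.2%), then given MTT 0.4 mg/mL for 60 min; formazan was dissolved in DMSO and read at OD595. %Cytotoxicity was calculated against growth controls, corrected for compound-in-medium blanks. Each concentration was tested three times, in duplicate assays.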

Danio rerio [5] = organism: Danio rerio; experiment: Antiinflammatory activity in transgenic zebrafish larvae harboring Fli-1 gene assessed as LPS-stimulated leukocyte migration to injury zone of tail transected larvae at 3 uM after 20 to 22 hrs by microscopy; type: functional; how it was run: as §1
J774 [6] = experiment: Cytotoxicity against mouse J774 cells at 1 ug/mL after 24 hrs by MTT assay; type: functional; how it was run: as §2
Danio rerio [7] = organism: Danio rerio; experiment: Toxicity to transgenic zebrafish larvae harboring Fli-1 gene at 100 uM after 24 hrs; conditions: in vivo
Danio rerio [8] = organism: Danio rerio; experiment: Antiinflammatory activity in transgenic zebrafish larvae harboring Fli-1 gene assessed as LPS-stimulated leukocyte migration to injury zone of tail transected larvae at 0.3 uM after 20 to 22 hrs by microscopy; type: functional; how it was run: as §1
Mus musculus [9] = organism: Mus musculus; experiment: Inhibition of MPO activity in TPA-induced Swiss mouse ear tissue homogenates after 3 mins relative to control; type: functional, organism-based; parameters: concentration or dose not given beside the values
How it was run: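 Ear tissue was homogenised at 0 °C in 80 mM phosphate buffer with 0.5% HTAB, then centrifuged at 10300g for 20 min at 4 °C. Supernatant, in triplicate, was mixed with phosphate buffer (pH 5.4) and H2O2. The reaction was started with TMB in 8% DMF, run 3 min at 37 °C and stopped with NaOAc/HOAc pH 3.0. A630 was read, and inhibition % was calculated versus the vehicle group.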

J774 [10] = experiment: Cytotoxicity against mouse J774 cells at 10 ug/mL after 24 hrs by MTT assay; type: functional; how it was run: as §2
Danio rerio [11] = organism: Danio rerio; experiment: Antiinflammatory activity in transgenic zebrafish larvae harboring Fli-1 gene assessed as LPS-stimulated leukocyte migration to injury zone of tail transected larvae at 10 uM after 20 to 22 hrs by microscopy; type: functional; how it was run: as §1
Danio rerio [12] = organism: Danio rerio; experiment: Antiinflammatory activity in transgenic zebrafish larvae harboring Fli-1 gene assessed as LPS-stimulated leukocyte migration to injury zone of tail transected larvae at 100 uM after 20 to 22 hrs by microscopy; type: functional; how it was run: as §1
Danio rerio [13] = organism: Danio rerio; experiment: Antiinflammatory activity in transgenic zebrafish larvae harboring Fli-1 gene assessed as LPS-stimulated leukocyte migration to injury zone of tail transected larvae at 30 uM after 20 to 22 hrs by microscopy; type: functional; how it was run: as §1
J774 [14] = experiment: Cytotoxicity against mouse J774 cells at 128 uM after 24 hrs by MTT assay; type: functional; how it was run: as §2
J774 [15] = experiment: Cytotoxicity against mouse J774 cells at 64 uM after 24 hrs by MTT assay; type: functional; how it was run: as §2
J774 [16] = experiment: Cytotoxicity against mouse J774 cells at 256 uM after 24 hrs by MTT assay; type: functional; how it was run: as §2

SMILES	MTD (Danio rerio [1])	Ratio (Danio rerio [3])	Ratio (Danio rerio [5])	Ratio (Danio rerio [11])	Ratio (Danio rerio [13])	other results
O=C1C2=Cc3ccccc3CCN2c2ccccc21	3 µM	0.4	0.24	–	–	inhibition (INH) (Mus musculus [2]): 73%; Activity (J774 [4]): 73.1%; Activity (J774 [6]): 3.4%; Activity (Danio rerio [7]): Toxic; Ratio (Danio rerio [8]): 0.64; inhibition (Mus musculus [9]): 56%; Activity (J774 [10]): 9.4%
COc1ccc2c(c1)c(CC(=O)O)c(C)n2C(=O)c1ccc(Cl)cc1 [INDOMETHACIN]	> 100 µM	0.54	0.5	0.48	0.38	inhibition (INH) (Mus musculus [2]): 97%; Ratio (Danio rerio [12]): 0.28; Ratio (Danio rerio [8]): 0.57; inhibition (Mus musculus [9]): 61%
O=c1[nH]n(Cc2ccccc2OCc2ccccc2)c2ccc([N+](=O)[O-])cc12	10 µM	0.94	0.76	0.84	–	–
O=c1[nH]n(Cc2ccccn2)c2ccc([N+](=O)[O-])cc12	> 100 µM	–	–	0.83	0.74	Ratio (Danio rerio [12]): 0.59
CN(C)CCCOc1nn(Cc2ccccc2F)c2ccc([N+](=O)[O-])cc12	30 µM	–	0.74	0.89	0.97	–
COc1ccc(Cn2[nH]c(=O)c3cc([N+](=O)[O-])ccc32)cc1	10 µM	0.87	0.87	0.8	–	–
CCOCc1ccccc1CCN1CC(=O)Nc2cc([N+](=O)[O-])ccc21	10 µM	0.59	0.62	0.48	–	–
O=C(NN1Cc2ccccc2C1)c1cc([N+](=O)[O-])ccc1Cl	> 100 µM	–	–	0.93	0.93	Ratio (Danio rerio [12]): 0.7
O=c1c2cc([N+](=O)[O-])ccc2[nH]n1Cc1ccccc1	> 100 µM	–	–	0.81	0.65	Ratio (Danio rerio [12]): 0.39
O=c1[nH]n(Cc2ccccc2F)c2ccc([N+](=O)[O-])cc12	10 µM	0.91	0.84	0.3	–	–
COc1nn(Cc2ccccc2-c2ccccc2Cn2nc(OC)c3cc([N+](=O)[O-])ccc32)c2ccc([N+](=O)[O-])cc12	10 µM	0.84	0.87	0.69	–	–
O=c1c2cc([N+](=O)[O-])ccc2n2n1Cc1ccccc1C2	10 µM	0.56	0.54	0.29	–	–
O=c1[nH]n(Cc2ccccc2F)c2ccccc12	30 µM	–	0.46	0.25	0.17	inhibition (INH) (Mus musculus [2]): 32%; inhibition (Mus musculus [9]): -3%
O=C(NCc1cc([N+](=O)[O-])ccc1N1CCc2ccccc2C1)NCc1cc([N+](=O)[O-])ccc1N1CCc2ccccc2C1	10 µM	0.85	0.82	0.81	–	–
Cn1c(=O)c2cc([N+](=O)[O-])ccc2n1Cc1ccccc1	30 µM	–	0.6	0.46	0.26	inhibition (INH) (Mus musculus [2]): 97%; Activity (J774 [4]): 58.4%; Activity (J774 [6]): 32.8%; inhibition (Mus musculus [9]): 56%; Activity (J774 [10]): 43.9%
O=c1[nH]n(Cc2ccccc2)c2ccc([N+](=O)[O-])cc12	10 µM	0.88	0.67	0.46	–	–
O=c1[nH]n(Cc2ccccc2O)c2ccc([N+](=O)[O-])cc12	> 100 µM	–	–	0.86	0.61	Ratio (Danio rerio [12]): 0.27

SMILES	MTD (Danio rerio [1])	Ratio (Danio rerio [3])	Ratio (Danio rerio [5])	Ratio (Danio rerio [11])	Ratio (Danio rerio [13])	other results
O=c1c2cc([N+](=O)[O-])ccc2[nH]n1Cc1ccccn1	> 100 µM	–	–	0.94	0.62	Ratio (Danio rerio [12]): 0.66
O=[N+]([O-])c1ccc2c(c1)CC([O-])=N[N+]21CCCCC1	> 100 µM	–	–	0.86	0.89	Ratio (Danio rerio [12]): 0.81
O=c1[nH]n(Cc2ccccc2CCl)c2ccc([N+](=O)[O-])cc12	10 µM	0.83	0.78	0.33	–	–
O=C(Cc1cc([N+](=O)[O-])ccc1F)NN1Cc2ccccc2C1	> 100 µM	–	–	0.89	0.87	Ratio (Danio rerio [12]): 0.5
O=c1c2cccnc2n2n1Cc1ccccc1C2	30 µM	–	0.89	0.8	0.52	–
O=c1[nH]n(Cc2cccc(Cn3[nH]c(=O)c4cc([N+](=O)[O-])ccc43)c2)c2ccc([N+](=O)[O-])cc12	10 µM	0.87	0.8	0.64	–	–
O=c1[nH]n(Cc2ccccc2Cl)c2ccc([N+](=O)[O-])cc12	30 µM	–	0.78	0.22	0.26	–
COc1nn(Cc2ccccc2F)c2ccc([N+](=O)[O-])cc12	30 µM	–	0.86	0.92	0.87	–
O=c1c2cc([N+](=O)[O-])ccc2n(Cc2ccccc2)n1Cc1ccccc1	10 µM	0.58	0.65	0.35	–	Activity (J774 [14]): 64%; inhibition (INH) (Mus musculus [2]): 80%; Activity (J774 [15]): 9.77%; Activity (J774 [16]): 57.87%; inhibition (Mus musculus [9]): 36%
CCCn1c2ccc([N+](=O)[O-])cc2c(=O)n1Cc1ccccc1	30 µM	–	0.89	0.86	0.16	–
O=[N+]([O-])c1ccc2c(c1)c(OCc1ccccc1)nn2Cc1ccccc1	10 µM	0.94	0.75	0.73	–	–
CCCCCn1c2ccc([N+](=O)[O-])cc2c(=O)n1Cc1ccccc1	10 µM	0.68	0.67	0.27	–	Activity (J774 [14]): 71.75%; inhibition (INH) (Mus musculus [2]): 92%; Activity (J774 [15]): 54.14%; Activity (J774 [16]): 80.99%; inhibition (Mus musculus [9]): 46%
Cn1c2ccc([N+](=O)[O-])cc2c(=O)n1Cc1ccccc1	30 µM	–	0.67	0.63	0.27	inhibition (INH) (Mus musculus [2]): 104%; Activity (J774 [4]): 57.5%; Activity (J774 [6]): 11.5%; inhibition (Mus musculus [9]): 67%; Activity (J774 [10]): 21%
O=[N+]([O-])c1ccc2[nH]nc(OCc3ccccc3Cl)c2c1	10 µM	0.62	0.65	0.41	–	inhibition (INH) (Mus musculus [2]): 91%; Activity (J774 [4]): 96.4%; Activity (J774 [6]): 4.4%; inhibition (Mus musculus [9]): 63%; Activity (J774 [10]): 9.4%
O=c1[nH]n(Cc2ccccc2-c2ccccc2Cn2[nH]c(=O)c3cc([N+](=O)[O-])ccc32)c2ccc([N+](=O)[O-])cc12	10 µM	0.72	0.92	0.85	–	–
O=C1Nc2cc([N+](=O)[O-])ccc2N2Cc3ccccc3CC12 (stereo not given)	10 µM	0.75	0.71	0.77	–	–
